In ChEMBL document CHEMBL4400539, “Discovery of a Novel Chemotype of Histone Lysine Methyltransferase EHMT1/2 (GLP/G9a) Inhibitors: Rational Design, Synthesis, Biological Evaluation, and Co-crystal Structure” (J Med Chem, 2019):
Calls of active or inactive are those of the source. The rule behind the calls is not given here.

Key:
[1] = biological target: Histone acetyltransferase p300 (Homo sapiens) (UniProt Q09472); assay: Inhibition of recombinant human P300 at 10 to 25 uM using biotinylated-Histone H4 peptide (1 to 21 residues) as substrate preincubated for 30 mins followed by substrate addition and measured after 60 mins in presence of SAM by AlphaLISA assay relative to control
[2] = biological target: T1, Histone-lysine N-methyltransferase EHMT1 (Homo sapiens) (UniProt Q9H9B1); assay: Inhibition of recombinant human GLP at 10 uM using biotinylated-Histone H3 peptide (1 to 21 residues) after 30 mins by AlphaLISA assay relative to control
T1 sequence (whole entry): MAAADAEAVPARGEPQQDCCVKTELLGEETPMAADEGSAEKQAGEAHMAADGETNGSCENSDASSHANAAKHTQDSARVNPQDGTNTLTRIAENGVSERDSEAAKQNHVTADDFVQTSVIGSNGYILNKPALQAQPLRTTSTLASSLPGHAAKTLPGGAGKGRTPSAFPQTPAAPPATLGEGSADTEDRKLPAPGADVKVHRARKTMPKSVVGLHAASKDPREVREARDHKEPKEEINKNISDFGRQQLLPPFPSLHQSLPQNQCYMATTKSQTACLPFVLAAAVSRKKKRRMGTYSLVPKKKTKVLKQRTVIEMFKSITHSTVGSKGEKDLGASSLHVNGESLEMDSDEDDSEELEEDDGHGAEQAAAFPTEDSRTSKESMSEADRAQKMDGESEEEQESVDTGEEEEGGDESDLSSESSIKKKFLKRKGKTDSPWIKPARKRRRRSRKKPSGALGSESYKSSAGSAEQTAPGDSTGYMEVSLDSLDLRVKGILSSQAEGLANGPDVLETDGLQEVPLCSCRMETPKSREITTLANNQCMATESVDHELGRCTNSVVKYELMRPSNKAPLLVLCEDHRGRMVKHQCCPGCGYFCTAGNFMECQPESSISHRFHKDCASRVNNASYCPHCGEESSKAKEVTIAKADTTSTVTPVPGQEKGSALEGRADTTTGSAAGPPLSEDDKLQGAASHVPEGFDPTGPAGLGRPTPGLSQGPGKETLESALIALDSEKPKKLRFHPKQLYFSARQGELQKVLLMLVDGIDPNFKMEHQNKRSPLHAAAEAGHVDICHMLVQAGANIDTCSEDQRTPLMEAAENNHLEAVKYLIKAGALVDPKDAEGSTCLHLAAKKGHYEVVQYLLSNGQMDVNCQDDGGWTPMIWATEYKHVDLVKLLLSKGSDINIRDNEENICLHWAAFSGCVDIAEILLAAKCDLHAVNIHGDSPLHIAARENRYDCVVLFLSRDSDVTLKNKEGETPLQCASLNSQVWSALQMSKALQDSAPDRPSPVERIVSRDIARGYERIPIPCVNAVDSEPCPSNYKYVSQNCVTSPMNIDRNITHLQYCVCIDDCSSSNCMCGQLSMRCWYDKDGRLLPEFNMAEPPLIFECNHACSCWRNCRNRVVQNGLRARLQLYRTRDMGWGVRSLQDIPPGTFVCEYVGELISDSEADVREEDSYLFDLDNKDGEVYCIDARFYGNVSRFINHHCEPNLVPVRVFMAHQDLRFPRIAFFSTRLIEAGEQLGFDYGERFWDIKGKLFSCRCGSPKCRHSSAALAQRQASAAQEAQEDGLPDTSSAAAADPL

[3] = biological target: T2, Histone-lysine N-methyltransferase EHMT2 (Homo sapiens) (UniProt Q96KQ7); assay: Inhibition of recombinant human G9a at 10 uM using biotinylated-Histone H3 peptide (1 to 21 residues) after 30 mins by AlphaLISA assay relative to control
T2 sequence (whole entry): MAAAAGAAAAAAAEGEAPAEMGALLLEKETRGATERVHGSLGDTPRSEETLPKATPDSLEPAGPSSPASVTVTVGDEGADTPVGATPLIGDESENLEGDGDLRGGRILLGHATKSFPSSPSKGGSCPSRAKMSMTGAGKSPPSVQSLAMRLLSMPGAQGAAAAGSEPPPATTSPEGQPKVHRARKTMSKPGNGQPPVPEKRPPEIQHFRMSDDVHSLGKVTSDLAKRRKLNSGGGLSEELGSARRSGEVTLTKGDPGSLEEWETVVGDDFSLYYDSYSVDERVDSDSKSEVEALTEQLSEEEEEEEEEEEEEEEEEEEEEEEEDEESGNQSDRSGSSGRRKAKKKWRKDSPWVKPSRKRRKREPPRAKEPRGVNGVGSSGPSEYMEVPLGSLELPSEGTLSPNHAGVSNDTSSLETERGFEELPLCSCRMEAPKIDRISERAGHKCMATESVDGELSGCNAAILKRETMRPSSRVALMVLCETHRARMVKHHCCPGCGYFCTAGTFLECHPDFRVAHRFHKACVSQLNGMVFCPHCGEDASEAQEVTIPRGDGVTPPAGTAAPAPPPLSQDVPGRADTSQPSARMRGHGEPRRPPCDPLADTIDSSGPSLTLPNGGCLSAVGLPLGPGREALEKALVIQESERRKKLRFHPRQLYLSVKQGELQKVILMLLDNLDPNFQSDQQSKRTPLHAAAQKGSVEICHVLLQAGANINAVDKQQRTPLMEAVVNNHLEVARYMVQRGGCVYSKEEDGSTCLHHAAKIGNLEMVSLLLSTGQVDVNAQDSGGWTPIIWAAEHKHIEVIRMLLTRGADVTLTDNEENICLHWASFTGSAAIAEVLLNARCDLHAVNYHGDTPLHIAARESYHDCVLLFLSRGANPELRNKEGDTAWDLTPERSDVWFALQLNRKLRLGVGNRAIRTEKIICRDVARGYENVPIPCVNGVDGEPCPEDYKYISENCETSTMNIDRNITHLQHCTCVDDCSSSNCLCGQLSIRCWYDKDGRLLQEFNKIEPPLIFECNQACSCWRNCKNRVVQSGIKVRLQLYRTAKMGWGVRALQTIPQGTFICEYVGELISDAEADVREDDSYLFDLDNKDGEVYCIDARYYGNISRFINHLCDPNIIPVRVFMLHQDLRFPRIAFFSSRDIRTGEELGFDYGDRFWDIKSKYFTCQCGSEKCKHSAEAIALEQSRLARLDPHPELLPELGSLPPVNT
Method in brief: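 G9a AlphaLISA at fixed 10 or 25 μM compound: human recombinant G9a 1 nM, 30 min preincubation, then biotinylated H3(1–21) 100 nM plus SAM 15 μM for 30 min at room temperature, pH 8.8 Tris buffer with 0.01% Tween-20; anti-H3K9me2 acceptor and streptavidin donor beads; percent of DMSO control.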

[4] = biological target: DNA (cytosine-5)-methyltransferase 3A (Homo sapiens) (UniProt Q9Y6K1); assay: Inhibition of N-terminal GST-tagged recombinant full length human DNMT3a (2 to 913 residues) using bacteriophage lambda DNA as substrate preincubated for 20 mins followed by [3H]-SAM and measured after 60 mins by scintillation counting
Chain of DNA (cytosine-5)-methyltransferase 3A (Homo sapiens) (Q9Y6K1 whole entry, looked up, the tested form may be a part): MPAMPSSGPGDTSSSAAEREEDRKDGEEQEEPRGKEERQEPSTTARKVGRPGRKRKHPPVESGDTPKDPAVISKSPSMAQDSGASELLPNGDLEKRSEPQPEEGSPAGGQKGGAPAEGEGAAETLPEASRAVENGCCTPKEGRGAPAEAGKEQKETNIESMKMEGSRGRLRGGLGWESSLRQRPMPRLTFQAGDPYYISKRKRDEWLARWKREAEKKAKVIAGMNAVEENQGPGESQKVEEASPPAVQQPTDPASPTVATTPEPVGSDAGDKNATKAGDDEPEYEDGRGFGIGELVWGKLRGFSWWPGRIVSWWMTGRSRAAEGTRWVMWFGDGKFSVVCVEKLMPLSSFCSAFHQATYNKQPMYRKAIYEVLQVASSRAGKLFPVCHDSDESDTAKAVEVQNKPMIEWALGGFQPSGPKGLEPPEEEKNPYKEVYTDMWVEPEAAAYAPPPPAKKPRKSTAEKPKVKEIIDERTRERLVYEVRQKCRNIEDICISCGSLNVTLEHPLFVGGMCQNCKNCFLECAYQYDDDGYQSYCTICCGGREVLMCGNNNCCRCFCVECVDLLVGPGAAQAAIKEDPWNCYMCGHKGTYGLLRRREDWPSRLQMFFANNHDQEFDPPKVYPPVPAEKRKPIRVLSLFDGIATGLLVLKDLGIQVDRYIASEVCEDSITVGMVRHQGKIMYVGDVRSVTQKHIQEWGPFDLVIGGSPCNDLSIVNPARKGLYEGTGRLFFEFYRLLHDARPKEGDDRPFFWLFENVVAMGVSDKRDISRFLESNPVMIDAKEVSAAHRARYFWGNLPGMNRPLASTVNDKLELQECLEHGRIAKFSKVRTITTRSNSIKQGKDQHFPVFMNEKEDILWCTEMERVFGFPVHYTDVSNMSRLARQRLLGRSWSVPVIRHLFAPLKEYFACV

Chain of Histone acetyltransferase p300 (Homo sapiens) (Q09472 whole entry, the tested form may be a part): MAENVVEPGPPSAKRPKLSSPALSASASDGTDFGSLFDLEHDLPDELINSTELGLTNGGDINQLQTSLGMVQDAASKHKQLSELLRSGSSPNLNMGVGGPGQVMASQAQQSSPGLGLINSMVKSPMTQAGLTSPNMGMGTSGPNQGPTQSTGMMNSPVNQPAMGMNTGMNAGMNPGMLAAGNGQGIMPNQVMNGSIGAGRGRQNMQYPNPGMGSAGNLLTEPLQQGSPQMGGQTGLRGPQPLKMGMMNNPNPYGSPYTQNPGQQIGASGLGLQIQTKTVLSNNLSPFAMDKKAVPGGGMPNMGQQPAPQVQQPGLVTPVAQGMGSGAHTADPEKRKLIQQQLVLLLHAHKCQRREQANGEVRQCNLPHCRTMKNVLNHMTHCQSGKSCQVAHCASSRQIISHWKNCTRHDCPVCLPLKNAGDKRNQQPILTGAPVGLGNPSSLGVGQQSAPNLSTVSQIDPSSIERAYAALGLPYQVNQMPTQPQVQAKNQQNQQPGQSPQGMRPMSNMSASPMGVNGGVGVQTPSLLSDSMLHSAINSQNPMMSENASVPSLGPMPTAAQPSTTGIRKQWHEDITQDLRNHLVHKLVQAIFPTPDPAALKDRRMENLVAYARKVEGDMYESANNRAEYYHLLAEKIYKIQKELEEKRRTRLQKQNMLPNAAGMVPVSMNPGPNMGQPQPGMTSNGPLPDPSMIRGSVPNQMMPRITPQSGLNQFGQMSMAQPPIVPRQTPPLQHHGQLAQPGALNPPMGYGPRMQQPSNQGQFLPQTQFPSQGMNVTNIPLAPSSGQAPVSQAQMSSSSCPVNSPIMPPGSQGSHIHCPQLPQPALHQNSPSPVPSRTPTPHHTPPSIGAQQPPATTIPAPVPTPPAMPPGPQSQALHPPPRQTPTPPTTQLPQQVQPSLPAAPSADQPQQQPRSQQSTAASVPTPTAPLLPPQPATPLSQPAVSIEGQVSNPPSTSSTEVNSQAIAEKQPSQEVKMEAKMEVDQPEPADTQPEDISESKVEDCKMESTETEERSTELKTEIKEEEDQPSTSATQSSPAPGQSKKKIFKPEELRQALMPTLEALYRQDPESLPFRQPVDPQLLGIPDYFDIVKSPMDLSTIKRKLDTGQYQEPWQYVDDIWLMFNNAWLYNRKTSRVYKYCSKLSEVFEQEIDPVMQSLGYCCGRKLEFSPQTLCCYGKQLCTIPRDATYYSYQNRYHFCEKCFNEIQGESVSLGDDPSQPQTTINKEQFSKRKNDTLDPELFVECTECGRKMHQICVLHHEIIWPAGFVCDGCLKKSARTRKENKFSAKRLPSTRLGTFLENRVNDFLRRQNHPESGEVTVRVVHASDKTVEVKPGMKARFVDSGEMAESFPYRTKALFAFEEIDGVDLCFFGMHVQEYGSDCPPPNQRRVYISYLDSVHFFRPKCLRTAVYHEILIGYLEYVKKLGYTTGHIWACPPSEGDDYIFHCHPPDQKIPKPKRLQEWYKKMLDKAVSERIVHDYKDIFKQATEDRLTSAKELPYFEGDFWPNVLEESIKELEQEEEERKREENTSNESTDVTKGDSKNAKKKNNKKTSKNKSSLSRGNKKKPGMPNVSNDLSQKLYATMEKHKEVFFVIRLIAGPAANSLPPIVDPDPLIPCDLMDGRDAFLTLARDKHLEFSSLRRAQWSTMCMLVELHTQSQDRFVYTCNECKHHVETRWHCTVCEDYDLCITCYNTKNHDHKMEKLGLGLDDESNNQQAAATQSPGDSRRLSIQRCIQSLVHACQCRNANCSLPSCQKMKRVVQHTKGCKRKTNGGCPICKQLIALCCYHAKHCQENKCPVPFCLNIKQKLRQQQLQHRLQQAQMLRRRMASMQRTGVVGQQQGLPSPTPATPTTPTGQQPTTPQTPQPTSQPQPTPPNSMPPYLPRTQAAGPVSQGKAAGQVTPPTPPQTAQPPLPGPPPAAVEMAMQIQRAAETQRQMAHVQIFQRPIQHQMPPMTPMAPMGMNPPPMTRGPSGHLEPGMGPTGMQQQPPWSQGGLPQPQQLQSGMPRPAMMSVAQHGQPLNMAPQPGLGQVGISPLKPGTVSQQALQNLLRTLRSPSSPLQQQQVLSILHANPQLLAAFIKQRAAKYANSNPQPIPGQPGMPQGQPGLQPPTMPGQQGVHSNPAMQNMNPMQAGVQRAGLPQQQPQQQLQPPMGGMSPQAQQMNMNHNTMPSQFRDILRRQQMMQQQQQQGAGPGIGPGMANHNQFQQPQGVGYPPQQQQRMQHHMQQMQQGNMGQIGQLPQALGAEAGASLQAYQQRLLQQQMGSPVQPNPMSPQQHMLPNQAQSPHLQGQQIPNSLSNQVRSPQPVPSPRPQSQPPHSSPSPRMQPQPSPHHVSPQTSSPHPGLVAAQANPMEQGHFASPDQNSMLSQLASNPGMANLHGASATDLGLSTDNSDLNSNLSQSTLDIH

COc1cc2c(cc1OCCCN1CCCC1)N=C(C1CCCCC1)CN=C2NC1CCN(C(C)C)CC1
inhibition [1]: inactive | inhibition [2]: 95% | inhibition [3]: 97% | inhibition [4]: inactive
